Source: ChEMBL document CHEMBL4823320, “SAR of novel benzothiazoles targeting an allosteric pocket of DENV and ZIKV NS2B/NS3 proteases” (Bioorg Med Chem, 2021)
The source made the active and inactive calls. The calls are words filed in the database; no cut-off is given here.

Experiments:
[1] = biological target: T1, Nonstructural protein 3 (Zika virus) (UniProt A0A024AXB9); assay: Inhibition of ZIKV NS2B-NS3 protease expressed in Escherichia coli BL21(DE3) using Boc-Gly-Arg-Arg-AMC as substrate at 200 uM by FRET assay
Method in brief: (§1)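 His-tagged NS2B/NS3 protease, purified by Ni affinity and size exclusion, in 50 mM Tris pH 9.0, 20% glycerol, 1 mM CHAPS with 100 µM Boc-Gly-Arg-Arg-AMC. Fluorescence is read every 30 s for 10 min at 25 °C. Percent inhibition is at a single inhibitor concentration of 20, 100 or 200 µM; ≥3 independent measurements.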

[2] = biological target: Genome polyprotein (dengue virus type 2) (UniProt P29990); assay: Inhibition of DENV2 NS2B-NS3 protease expressed in Escherichia coli BL21(DE3) using Boc-Gly-Arg-Arg-AMC as substrate at 200 uM by FRET assay; method in brief: as §1
[3] = biological target: T1, Nonstructural protein 3 (Zika virus); assay: Inhibition of ZIKV NS2B-NS3 protease expressed in Escherichia coli BL21(DE3) using Boc-Gly-Arg-Arg-AMC as substrate at 100 uM by FRET assay; method in brief: as §1
[4] = biological target: Genome polyprotein (dengue virus type 2) (UniProt P29990); assay: Inhibition of DENV2 NS2B-NS3 protease expressed in Escherichia coli BL21(DE3) using Boc-Gly-Arg-Arg-AMC as substrate at 100 uM by FRET assay; method in brief: as §1
Huh-7 = assay: Cytotoxicity against human Huh-7 cells assessed as cell viability after 96 hrs by CellTiter-Glo Luminescent cell viability assay; format: cell-based; details: huh-7, 96 h
Method in brief: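 Huh7 cells seeded at 4×10^3 per well and treated one day later with 1.25–40 µM compound or DMSO for 96 h. ATP-based luminescent viability read-out, normalized to untreated cells.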

Zika virus [5] = assay: Antiviral activity against ZIKV H/PF/2013 infected in human Huh7 cells assessed as decrease in viral RNA expression at 10 uM measured up to 96 hrs by renilla luciferase assay; format: functional, organism-based; details: Huh-7, time hrs <=96
Method in brief: (§2)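 Huh7 cells electroporated with in vitro transcribed ZIKV H/PF/2013 subgenomic replicon RNA (Renilla luciferase, coelenterazine substrate). Compound at 10 µM or DMSO is added 4 h post-electroporation in medium with 15 mM HEPES and replenished at 48 h. Lysates are taken at 4, 24, 48, 72 and 96 h and normalized to the 4 h input value. Duplicate reads; mean ± SD, n = 3.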

Nonstructural protein 3 = Nonstructural protein 3 (Zika virus, UniProt A0A024AXB9); assay: Inhibition of ZIKV NS2B-NS3 protease expressed in Escherichia coli BL21(DE3) using Boc-Gly-Arg-Arg-AMC as substrate by FRET assay
Method in brief: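 His-tagged ZIKV NS2B/NS3 protease in 50 mM Tris pH 9.0, 20% glycerol, 1 mM CHAPS with 100 µM Boc-Gly-Arg-Arg-AMC. Dilution series 0.01–100 µM, read every 30 s for 10 min at 25 °C. IC50 from a four-parameter fit of hydrolysis rate; mean ± SD of ≥3 independent measurements.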

Genome polyprotein = Genome polyprotein (dengue virus type 2, UniProt P29990); assay: Inhibition of DENV2 NS2B-NS3 protease expressed in Escherichia coli BL21(DE3) using Boc-Gly-Arg-Arg-AMC as substrate by FRET assay
Method in brief: (§3)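 Recombinant His-tagged NS2B/NS3 protease, expressed in E. coli BL21-Gold (DE3) (1 mM IPTG, 20 °C, 16 h) and purified by Ni affinity and size exclusion. Assayed in 50 mM Tris pH 9.0, 20% glycerol, 1 mM Chaps, with 100 μM Boc-Gly-Arg-Arg-AMC. Fluorescence read every 30 s for 10 min at 25 °C; inhibitor 0.01–100 μM. IC50 from a four-parameter fit of hydrolysis rate; ≥3 independent experiments.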

Trypsin (Homo sapiens) = Trypsin (Homo sapiens) (UniProt P07477+P07478+P35030); assay: Inhibition of Trypsin (unknown origin) assessed as residual enzyme activity at 20 uM by FRET assay relative to control; format: protein assay
Method in brief: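 Trypsin in 50 mM Tris pH 8.0, 100 mM NaCl, 5 mM EDTA with 40 µM Z-Phe-Arg-AMC. Compound at 20 µM, read every 30 s for 10 min at 25 °C. Residual activity is relative to DMSO control; mean ± SD, ≥3 independent measurements.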

[6] = biological target: Prothrombin (Homo sapiens) (UniProt P00734); assay: Inhibition of Thrombin (unknown origin) assessed as residual enzyme activity at 20 uM by FRET assay relative to control
Method in brief: (§4)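 Compound at 20 µM, read every 30 s for 10 min at 25 °C. Residual activity is relative to DMSO control; mean ± SD, ≥3 independent measurements.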

[7] = biological target: Chymotrypsin (Homo sapiens) (UniProt Q99895+P17538+P40313+Q6GPI1); assay: Inhibition of Chymotrypsin (unknown origin) assessed as residual enzyme activity at 20 uM by FRET assay relative to control; format: protein assay
Method in brief: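 α-Chymotrypsin in 50 mM Tris pH 8.0, 100 mM NaCl with Succ-Leu-Tyr-AMC. Compound at 20 µM, read every 30 s for 10 min at 25 °C. Residual activity is relative to DMSO control; mean ± SD, ≥3 independent measurements.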

[8] = biological target: Urokinase-type plasminogen activator (Homo sapiens) (UniProt P00749); assay: Inhibition of Urokinase plasminogen activator (unknown origin) assessed as residual enzyme activity at 20 uM by FRET assay relative to control
Method in brief: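 Urokinase plasminogen activator in 50 mM Tris pH 7.4, 50 mM NaCl, 0.5 mM EDTA with 240 µM Z-Gly-Gly-Arg-AMC. Compound at 20 µM, read every 30 s for 10 min at 25 °C. Residual activity is relative to DMSO control; mean ± SD, ≥3 independent measurements.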

[9] = test system: Severe acute respiratory syndrome coronavirus 2; assay: Inhibition of SARS-CoV-2 Main protease assessed as residual enzyme activity at 20 uM by FRET assay relative to control
Method in brief: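 Compound at 20 μM; fluorescence read every 30 s for 10 min at 25 °C. Residual activity expressed relative to DMSO control; mean of ≥3 independent measurements.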

[10] = Inhibition of Rhodesain (unknown origin) assessed as residual enzyme activity at 20 uM by FRET assay relative to control
Method in brief: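 Compound at 20 µM, fluorescence read every 30 s for 10 min at 25 °C. Residual activity is relative to DMSO control; mean ± SD, ≥3 independent measurements.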

[11] = biological target: T2, Sortase A (Staphylococcus aureus) (UniProt Q9S446); assay: Inhibition of staphylococcus aureus Sortase A protease assessed as residual enzyme activity at 20 uM by FRET assay relative to control; method in brief: as §4
T2 sequence (whole entry): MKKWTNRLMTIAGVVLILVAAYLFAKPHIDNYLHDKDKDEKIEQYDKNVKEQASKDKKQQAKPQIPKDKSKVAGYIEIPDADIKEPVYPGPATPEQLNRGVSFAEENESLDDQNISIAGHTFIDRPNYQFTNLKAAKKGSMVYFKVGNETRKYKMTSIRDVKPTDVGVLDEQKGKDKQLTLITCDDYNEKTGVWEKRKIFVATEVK

[12] = Chemical stability of compound in tris assay buffer at pH 9 measured after 15 mins by HPLC/MS analysis; format: physicochemical; details: pH 9, 0.25 h
Method in brief: (§5)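 Compound incubated in protease assay buffer (Tris pH 9.0) under simulated assay conditions and analysed by HPLC/MS after 15 min, 90 min and 20 h. Stability is the compound peak integral in the 210 nm UV trace as a proportion of the total integral.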

[13] = Chemical stability of compound in tris assay buffer at pH 9 measured after 90 mins by HPLC/MS analysis; format: physicochemical; details: pH 9, 1.5 h; method in brief: as §5
[14] = Chemical stability of compound in tris assay buffer at pH 9 measured after 20 hrs by HPLC/MS analysis; format: physicochemical; details: pH 9, 20 h; method in brief: as §5
[15] = Chemical stability of compound in cell culture conditions at pH 7.4 HEPES buffer measured after 15 mins by HPLC/MS analysis; format: physicochemical; details: read-out: Stabilty
Method in brief: (§6)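 Compound incubated under simulated cell-assay conditions (HEPES pH 7.4) and analysed by HPLC/MS after 15 min, 90 min and 20 h. Stability is the compound peak integral in the 210 nm UV trace as a fraction of the total integral.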

[16] = Chemical stability of compound in cell culture conditions at pH 7.4 HEPES buffer measured after 90 mins by HPLC/MS analysis; format: physicochemical; details: read-out: Stabilty; method in brief: as §6
[17] = Chemical stability of compound in cell culture conditions at pH 7.4 HEPES buffer measured after 20 hrs by HPLC/MS analysis; format: physicochemical; details: read-out: Stabilty; method in brief: as §6
dengue virus type 2 = assay: Antiviral activity against DENV2 New Guinea C infected in human Huh7 cells assessed as decrease in viral RNA expression at 10 uM measured up to 72 hrs by firefly luciferase assay; format: functional, organism-based; details: Huh-7, time hrs <=72
Method in brief: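 Huh7 cells electroporated with in vitro transcribed DENV2 NGC subgenomic replicon RNA (firefly luciferase), 4×10^6 cells per 10 µg RNA. Compound at 10 µM or DMSO is added 4 h post-electroporation in medium with 15 mM HEPES and replenished at 48 h. Lysates are taken at 4–96 h and replication is expressed relative to the 4 h input value. Duplicate luminometer reads; mean ± SD, n = 3.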

[18] = Inhibition of DENV2 NS2B-NS3 protease T120A/N167Q mutant expressed in Escherichia coli BL21(DE3) using Boc-Gly-Arg-Arg-AMC as substrate by FRET assay; set-up: species or system dengue virus type 2; method in brief: as §3
Zika virus [19] = assay: Antiviral activity against ZIKV H/PF/2013 infected in human Huh7 cells assessed as decrease in viral RNA expression at 10 uM measured up to 72 hrs by renilla luciferase assay; format: functional, organism-based; details: Huh-7, time hrs <=72; method in brief: as §2

Structure (SMILES) | inhibition [1] | inhibition [2] | IC50 (Nonstructural protein 3) | IC50 (Genome polyprotein) | Activity (Trypsin (Homo sapiens)) | Activity [6] | Activity [7] | Activity [8] | Activity [9] | Activity [10] | Activity [11] | Stabilty [12] | Stabilty [13] | Stabilty [14] | remaining at 0.25 h [15] | remaining at 1.5 h [16] | remaining at 20 h [17] | Activity (dengue virus type 2) | other results
O=C(Nc1ccccc1)c1cc2cc([N+](=O)[O-])c(O)cc2o1 | 48% | 19% |  |  |  |  |  |  |  |  |  |  |  |  |  |  |  |  | 
O=C(Nc1ccccc1)c1cc2c(O)cc(O)cc2o1 |  |  |  |  |  |  |  |  |  |  |  |  |  |  |  |  |  |  | inhibition [3]: 62%; inhibition [4]: 51%
O=C(Nc1ccccc1)c1cc2ccc(O)cc2o1 | inactive | inactive |  |  |  |  |  |  |  |  |  |  |  |  |  |  |  |  | 
Nc1cc2cc(C(=O)Nc3ccccc3)oc2cc1O | 52% | 34% |  |  |  |  |  |  |  |  |  |  |  |  |  |  |  |  | 
O=C(Nc1ccccc1)c1cc2cc(O)c(O)cc2o1 |  |  | 1040 nM | 690 nM | 96% | 97% | 58% | 91% | 52% | 93% | 64% | 83% | 83% | 83% | 95% | 95% | 95% | Active | Activity (Huh-7): Non-Toxic; Activity (Zika virus [5]): Active; IC50 [18]: 730 nM
COc1cc2nc(NC(=O)c3ccc(I)cc3)sc2cc1OC |  |  |  |  |  |  |  |  |  |  |  |  |  |  |  |  |  | Active | 
COc1cc2nc(NC(=O)C(c3ccccc3)c3ccccc3)sc2cc1OC |  |  |  |  |  |  |  |  |  |  |  |  |  |  |  |  |  | Active | Activity (Zika virus [19]): inactive
O=C(Nc1nc2cc(O)c(O)cc2s1)c1ccccc1 |  |  | 9190 nM | 27000 nM | 80% | 75% | 77% | 100% | 90% | 91% | 57% | 67% | 61% | 83% | 95% | 95% | 95% |  | 
O=C(Nc1nc2cc(O)c(O)cc2s1)C(c1ccccc1)c1ccccc1 |  |  | 950 nM | 11100 nM | 85% | 95% | 96% | 62% | 77% | 86% | 73% | 83% | 83% | 83% | 95% | 95% | 95% | Active | Activity (Huh-7): Non-Toxic
O=C(Nc1ccccc1)[C@@H]1CCCN1C(=O)c1cc2cc(O)c(O)cc2o1 |  |  | 2430 nM | 6430 nM | 88% | 81% | 78% | 82% | 99% | 93% | 81% | 83% | 83% | 83% | 95% | 95% | 95% |  | 
O=C(Nc1ccccc1)c1cc2cc(O)ccc2o1 | inactive | inactive |  |  |  |  |  |  |  |  |  |  |  |  |  |  |  |  | 
